According to ChEMBL document CHEMBL3244090, “Combined high oxytocic with negligible antidiuretic and pressor activities in multisubstituted oxytocins” (J Med Chem, 1977):
*1 amine or outer side, *2 acyl side, *3 side chain or, on linkers, in order; H or OH if unused. Where a SMILES comes first, the peptide text is derived from it. Bridges are numbered along the chain shown (N, C = ends). X1 = O=C([C@H](O)CS[*:2])[*:1]

What was measured:
[1] = Oxytocic potency in rat uterus; format: functional
Method in brief: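 Isolated uterine horns from rats in natural estrus. The standard was given repeatedly until reproducible values were obtained. After the preparation was exposed to an analogue, several further doses of standard were needed before the standard's potency became consistent between analogue injections.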

Gallus gallus = experiment: Vasodepressor activity in conscious chicken; format: ADME, organism-based; settings: in vivo
Method in brief: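 Vasodepressor assay run in conscious chickens.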

Rattus norvegicus [2] = experiment: Antidiuretic activity in iv dosed rat; format: ADME, organism-based, Urine; settings: in vivo
Method in brief: (§1)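 Pressor and antidiuretic assays run in anesthetized male rats.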

[3] = Ratio of oxytocic potency to antidiuretic activity in rat; design: species or system Urine
Rattus norvegicus [4] = species on record: Rattus norvegicus; experiment: Vasopressor activity in rat; format: ADME, organism-based; settings: in vivo; method in brief: as §1

Row | SMILES | Activity [1] [U/mg] | Activity (Gallus gallus) [U/mg] | Activity (Rattus norvegicus [2]) [U/mg] | Ratio [3] | Activity (Rattus norvegicus [4]) [U/mg]
1 | CC[C@H](C)[C@@H]1NC(=O)[C@H](Cc2ccc(O)cc2)NC(=O)[C@@H](N)CSSC[C@@H](C(=O)NCC(=O)N[C@@H](CC(C)C)C(=O)NCC(N)=O)NC(=O)[C@H](CC(N)=O)NC(=O)[C@H](CCC(N)=O)NC1=O (H-CYIQNCGLG-NH2; disulfide 1-6) | 65 | 224 | 0.01 | 6500 | 0.3
2 | CC[C@H](C)[C@@H]1NC(=O)[C@H](Cc2ccc(O)cc2)NC(=O)[C@@H](N)CSSC[C@@H](C(=O)N2CCC[C@H]2C(=O)N[C@@H](CC(C)C)C(=O)NCC(N)=O)NC(=O)[C@H](CC(N)=O)NC(=O)[C@H]([C@@H](C)O)NC1=O (H-CYITNCPLG-NH2; disulfide 1-6) | 923 | 1480 | 1.8 | 500 | 0.43
3 | CC[C@H](C)[C@@H]1NC(=O)[C@H](Cc2ccc(O)cc2)NC(=O)[C@H](O)CSSC[C@@H](C(=O)N2CCC[C@H]2C(=O)N[C@@H](CC(C)C)C(=O)NCC(N)=O)NC(=O)[C@H](CC(N)=O)NC(=O)[C@H](CCC(N)=O)NC1=O (YIQNCPLG-NH2; linker N-5 via X1) | 1275 | 1778 | 16.6 | 40 | 14.7
4 | CC[C@H](C)[C@@H]1NC(=O)[C@H](Cc2ccc(O)cc2)NC(=O)[C@@H](N)CSSC[C@@H](C(=O)N2CCC[C@H]2C(=O)N[C@@H](CC(C)C)C(=O)NCC(N)=O)NC(=O)[C@H](CC(N)=O)NC(=O)[C@H](CCC(N)=O)NC1=O [OXYTOCIN] | 546 | 507 | 2.7 | 200 | 3.1
5 | CC[C@H](C)[C@@H]1NC(=O)[C@H](Cc2ccc(O)cc2)NC(=O)[C@@H](N)CSSC[C@@H](C(=O)NCC(=O)N[C@@H](CC(C)C)C(=O)NCC(N)=O)NC(=O)[C@H](CC(N)=O)NC(=O)[C@H]([C@@H](C)O)NC1=O (H-CYITNCGLG-NH2; disulfide 1-6) | 175 | 8.6 | 0.001 | 135000 | 
6 | CC[C@H](C)[C@@H]1NC(=O)[C@H](Cc2ccc(O)cc2)NC(=O)[C@H](O)CSSC[C@@H](C(=O)NCC(=O)N[C@@H](CC(C)C)C(=O)NCC(N)=O)NC(=O)[C@H](CC(N)=O)NC(=O)[C@H]([C@@H](C)O)NC1=O (YITNCGLG-NH2; linker N-5 via X1) | 337 | 50 | 0.048 | 7000 | 
